Activity calls are given as the source filed them. The rule behind the calls is not given here.
Tests used:
Rattus norvegicus [1] = test: (§1) Antioxidant activity in streptozotocin-induced diabetic Wistar rat model assessed as reduction in 3-NT protein expression in liver at 10 mg/L, po administered with superbock stout beer for 5 weeks prior to wounding measured on day 7 post-wounding by Western blotting analysis (reference value: 5.52 +/- 1.64%); type: functional; design: scale not given: the % may be the effect or the level left
Rattus norvegicus [2] = test: Antioxidant activity in streptozotocin-induced diabetic Wistar rat model assessed as […] in H2O2 release in liver at 10 mg/L, po administered with superbock stout beer for 5 weeks prior to wounding measured on day 7 post-wounding by fluorescence assay relative to control; type: functional, organism-based
Outline: (§2)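 Fresh kidney or liver cut into 3 mm3 pieces and incubated 90 min at 37 °C in oxygenated, shaken Krebs-HEPES (pH 7.4, 5 mM glucose). H2O2 released measured by Amplex Red fluorescence. Expressed as percent of healthy control; means ± SEM, n = 4–6.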

Rattus norvegicus [3] = test: Antioxidant activity in streptozotocin-induced diabetic Wistar rat model assessed as increase in reduced/oxidized glutathione ratio in serum at 10 mg/L, po administered with superbock stout beer for 5 weeks prior to wounding measured on day 7 post-wounding by RP-HPLC analysis; type: functional, organism-based
Outline: (§3)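 Plasma reduced and oxidized glutathione separated and quantified by reversed-phase HPLC with a GSH/GSSG kit. Samples came from skin-injured STZ-diabetic rats after five weeks of ad libitum beverage. Expressed as percent of control; n = 4–6.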

Rattus norvegicus [4] = test: Antiangiogenic activity in streptozotocin-induced diabetic Wistar rat model assessed as decrease in microvessel density in wound region at 10 mg/L, po administered with superbock stout beer for […] prior to wounding measured on day 7 post-wounding by wound healing assay; type: functional, organism-based
Outline: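 Beverage given ad libitum, renewed every two days, kept in dark bottles. Vessels counted in three dorsal skin wound sections per animal and normalized to section area; each separate stained endothelial cell or cluster counted as one vessel; n = 4–6.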

Rattus norvegicus [5] = test: Antiinflammatory activity in streptozotocin-induced diabetic Wistar rat model assessed as reduction in N-acetylglucosaminidase level in serum at 10 mg/L, po administered with superbock stout beer for 5 weeks prior to wounding measured on day 7 post-wounding relative to control; type: functional, organism-based
Rattus norvegicus [6] = test: Antiinflammatory activity in streptozotocin-induced diabetic Wistar rat model assessed as reduction in nitric oxide level in serum at 10 mg/L, po administered with superbock stout beer for 5 weeks prior to wounding measured on day 7 post-wounding by Griess method relative to control; type: functional, organism-based
Rattus norvegicus [7] = test: as §1, with “kidney” for “liver”, “3.76” for “5.52”, “0.57%)” for “1.64%)”; type: functional; design: scale not given: the % may be the effect or the level left
Rattus norvegicus [8] = test: Antioxidant activity in streptozotocin-induced diabetic Wistar rat model assessed as reduction in protein carbonylation in kidney at 10 mg/L, po administered with superbock stout beer for 5 weeks prior to wounding measured on day 7 post-wounding by Western blotting analysis relative to control; type: functional, organism-based
Rattus norvegicus [9] = test: Antioxidant activity in streptozotocin-induced diabetic Wistar rat model assessed as increase in reduced glutathione level in serum at 10 mg/L, po administered with superbock stout beer for 5 weeks prior to wounding measured on day 7 post-wounding by RP-HPLC analysis; type: functional, organism-based; outline: as §3
Rattus norvegicus [10] = test: as §1, with “hepatic” for “3-NT”, “carbonylation” for “expression in liver”, “13.80” for “5.52”, “1.12%)” for “1.64%)”; type: functional; design: scale not given: the % may be the effect or the level left
Rattus norvegicus [11] = test: Antioxidant activity in streptozotocin-induced diabetic Wistar rat model assessed as decrease in H2O2 release in kidney at 10 mg/L, po administered with superbock stout beer for 5 weeks prior to wounding measured on day 7 post-wounding by fluorescence assay relative to control; type: functional, organism-based; outline: as §2
Rattus norvegicus [12] = test: Antiangiogenic activity in streptozotocin-induced diabetic Wistar rat model assessed as reduction in VEGF-A level in plasma at 10 mg/L, po administered with superbock stout beer for 5 weeks prior to wounding measured on day 7 post-wounding by ELISA; type: functional, organism-based
Outline: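 STZ-diabetic male Wistar rats (50 mg/kg i.p.; glucose >250 mg/dL) drinking the beverage ad libitum for five weeks, with skin injury. Plasma VEGF-A measured by rat VEGF Quantikine ELISA per kit instructions; means ± SEM, n = 4–6; ANOVA with Bonferroni.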

Rattus norvegicus [13] = test: Antiinflammatory activity in streptozotocin-induced diabetic Wistar rat model assessed as reduction in IL1beta level in serum at 10 mg/L, po administered with superbock stout beer for 5 weeks prior to wounding measured on day 7 post-wounding by ELISA (reference value: 20.94 +/- 2.17 pg/mL); type: functional

## COc1cc(O)c(CC=C(C)C)c(O)c1C(=O)/C=C/c1ccc(O)cc1 [XANTHOHUMOL]
Rattus norvegicus [1]
  Activity: 1.38%
Rattus norvegicus [2]
  Activity: Active
Rattus norvegicus [3]
  Activity: Active
Rattus norvegicus [4]
  Activity: Active
Rattus norvegicus [5]
  Activity: Active
Rattus norvegicus [6]
  Activity: Active
Rattus norvegicus [7]
  Activity: 1.99%
Rattus norvegicus [8]
  Activity: Active
Rattus norvegicus [9]
  Activity: Active
Rattus norvegicus [10]
  Activity: 4.67%
Rattus norvegicus [11]
  Activity: Active
Rattus norvegicus [12]
  Activity: Active
Rattus norvegicus [13]
  Activity: 13.36 pg/mL

Reference: ChEMBL document CHEMBL3091301, “Xanthohumol modulates inflammation, oxidative stress, and angiogenesis in type 1 diabetic rat skin wound healing” (2013)
